Results: ChEMBL document CHEMBL1828560, “Design, synthesis and biological study of pinacolyl boronate-substituted stilbenes as novel lipogenic inhibitors” (Bioorg Med Chem Lett, 2011)
The source made the active and inactive calls. The calls are words filed in the database; no cut-off is given here.

Experiments:
HepG2 [1] = test: Cytotoxicity against human HepG2 cells; assay type: cell-based
HepG2 [2] = test: Inhibition of FAS gene expression in human HepG2 cells at 30 uM after 6 hrs by quantitative RT-PCR; assay type: functional, cell-based
Method in brief: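 HepG2 cells grown at 37°C, 5% CO2 in DMEM with 10% FBS, penicillin-streptomycin and 20mM glutamine; compounds at 30μM for 6 hours. Total RNA extracted with Trizol; 2 μg reverse-transcribed to cDNA; FAS transcript quantified by real-time qPCR with cyclophilin B as invariant control. Three independent samples averaged; compared with DMSO.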

FaO [3] = test: Inhibition of cholesterol biosynthesis in rat FaO cells at 20 uM after 12 hrs by deuterium enrichment-GC/MS method in presence of 100 nM insulin; assay type: functional, cell-based
Method in brief: (§1)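 Rat hepatoma FAO cells, maintained in DMEM with 10% FBS, treated at 20μM for 12 hours with 100 nM insulin. Cells cultured in DMEM containing 10% 2H2O for 18 hours; deuterium incorporation into palmitate or cholesterol measured by GC/MS to give synthesis rate. Averages of three independent samples vs DMSO.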

Mus musculus = organism: Mus musculus; test: Toxicity in mouse; assay type: organism-based; conditions: in vivo
FaO [4] = test: Inhibition of lipogenesis in rat FaO cells assessed as decrease in synthesis rate of palmitate at 20 uM after 12 hrs by deuterium enrichment-GC/MS method in presence of 100 nM insulin; assay type: functional, cell-based; method in brief: as §1
HepG2 [5] = test: Inhibition of HMGCR gene expression in human HepG2 cells after 6 hrs by measuring mRNA level of HMGCR using quantitative RT-PCR; assay type: functional, cell-based
Method in brief: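 HepG2 cells cultured in DMEM plus 10% FBS, penicillin-streptomycin, 20mM glutamine (37°C, 5% CO2), exposed to a series of concentrations for 6 hours. HMGCR mRNA measured by qRT-PCR: Trizol RNA extraction, 2 μg RNA converted to cDNA, real-time PCR normalized to cyclophilin B.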

| Structure (SMILES) | Activity (HepG2 [1]) | inhibition (HepG2 [2]) | inhibition (FaO [3]) | Activity (Mus musculus) | inhibition (FaO [4]) | inhibition (HepG2 [5]) |
| --- | --- | --- | --- | --- | --- | --- |
| CC1(C)OB(c2ccc(C=Cc3ccc(O)cc3)cc2)OC1(C)C (mixture of isomers) | Non-toxic | Active | Active | Non-toxic | Active | Dose-dependent effect |
| CC1(C)OB(c2ccc(C=Cc3cc(Cl)cc(Cl)c3)cc2)OC1(C)C (mixture of isomers) | Non-toxic | Active | – | – | – | – |
| COc1ccc(C=Cc2ccc(B3OC(C)(C)C(C)(C)O3)cc2)cc1 (mixture of isomers) | – | inactive | – | – | – | inactive |
